Screening data deposited in PubChem by The Scripps Research Institute Molecular Screening Center.
pPAFAH inh = pPAFAH enzyme inhibitors, primary screen, biochemical, fluorescence polarization, human; Platelet-activating factor acetylhydrolase (Homo sapiens), Q13093; recombinant pPAFAH, FP-rhodamine probe fluorescence polarization; inhibition, % at 3.39 µM; 1.5% of 330,000 active; AID 463082, 2010;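 active = inhibition above the mean inhibition across the screen plus 3 SD, cut at about 25% in these data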;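 also: inhibitors block binding of the rhodamine activity-based probe so polarization drops; 0% = enzyme with DMSO and 100% = wells lacking pPAFAH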
Target sequence (Q13093 whole entry, looked up): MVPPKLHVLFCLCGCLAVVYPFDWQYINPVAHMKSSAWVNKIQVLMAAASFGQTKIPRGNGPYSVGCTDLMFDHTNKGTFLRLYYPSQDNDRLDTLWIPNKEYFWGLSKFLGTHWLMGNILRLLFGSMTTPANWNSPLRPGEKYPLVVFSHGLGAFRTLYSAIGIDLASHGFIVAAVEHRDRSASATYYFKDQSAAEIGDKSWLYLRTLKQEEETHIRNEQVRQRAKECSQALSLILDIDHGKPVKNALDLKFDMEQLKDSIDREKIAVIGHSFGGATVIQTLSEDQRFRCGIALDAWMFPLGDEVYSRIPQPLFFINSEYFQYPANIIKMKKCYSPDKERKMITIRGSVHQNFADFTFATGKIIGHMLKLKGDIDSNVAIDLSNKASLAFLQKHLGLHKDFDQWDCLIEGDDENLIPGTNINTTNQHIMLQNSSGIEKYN
HTRA1 inh = HTRA1 serine protease inhibitors, primary screen, biochemical, fluorescence polarization, HTS | inhibition, % at 5.96 µM | recombinant HTRA1, FP-rhodamine activity-based probe | Q92743 | AID 504803, 2011 | 0.5% of 340,000 active; in the data active = inhibition above about 36%;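 also: 0% = enzyme with DMSO and 100% = wells lacking enzyme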
mABHD4 FP = ABHD4 inhibitors, primary screen, biochemical, fluorescence polarization, mouse. (Lyso)-N-acylphosphatidylethanolamine lipase (Mus musculus), Q8VD66. purified mABHD4, FP-Rh probe fluorescence polarization. inhibition, % at 8.92 µM. 0.54% of 370,000 active;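 active = inhibition exceeding the mean over every tested compound plus 3 SD, cut at about 30% in these data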;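 also: 0% = plate median of compound wells and 100% = S159A mutant with DMSO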
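Assay system: wild-type mouse ABHD4 protein; compound: single nominal dose of 8.92 µM, 0.89% DMSO final; schedule: 45 min + 60 min at 25 °C; measured by: FP readout, ex 525 nm / em 598 nm; evaluation: % inhibition of FP-Rh probe binding versus controls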
PAFAH1B3 inh = PAFAH1B3 enzyme inhibitors, primary screen, biochemical, fluorescence polarization, human. Platelet-activating factor acetylhydrolase IB subunit alpha1 (Homo sapiens), Q15102. recombinant PAFAH1B3, FP-rhodamine probe. inhibition, % at 3.39 µM. 0.28% of 340,000 active;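 active = inhibition above the screen-wide average of all tested compounds plus 3 SD, cut at about 25% in these data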;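 also: 0% = enzyme with DMSO only and 100% = wells lacking PAFAH1B3 protein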
PAFAH2 FP inh = PAFAH2 enzyme inhibitors, primary screen, biochemical, fluorescence polarization, human; 0.99% of 340,000 active; Platelet-activating factor acetylhydrolase 2, cytoplasmic (Homo sapiens), Q99487; recombinant PAFAH2, FP-rhodamine activity probe; AID 492956, 2010; inhibition, % at 3.39 µM;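 active = inhibition above the mean over all tested compounds plus 3 SD, cut at about 30% in these data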;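 also: inhibitors block probe labeling of enzyme so polarization drops; 0% = enzyme with DMSO and 100% = wells lacking PAFAH2 protein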
PAFAH1B2 FP inh = PAFAH1B2 enzyme inhibitors, primary screen, biochemical, fluorescence polarization, human | Platelet-activating factor acetylhydrolase IB subunit alpha2 (Homo sapiens), P68402 | recombinant PAFAH1B2, FP-rhodamine activity probe | inhibition, % at 3.39 µM | 1.2% of 340,000 active | AID 492953, 2010;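 active = inhibition above the mean of all tested compounds plus 3 SD, cut at about 24% in these data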;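 also: 0% = enzyme with DMSO and 100% = wells lacking PAFAH1B2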
PAFAH2 confirm = PAFAH2 enzyme inhibitors, confirmation, biochemical, fluorescence polarization, human; shares compounds with PAFAH2 FP inh; recombinant PAFAH2, FP-rhodamine activity probe; inhibition, % at 3.39 µM; 65% of 2,300 active; AID 493030, 2011;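 active = mean inhibition over three repeats above a set limit taken from the earlier primary screen, cut at about 30% in these data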;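 also: inhibitor blocks binding of rhodamine activity probe so polarization falls; 0% = enzyme with DMSO and 100% = wells lacking PAFAH2 protein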
Numbers without * were called inactive; x = no result given. Only some compounds are listed: those with a hit (about 2.8% of all), similar ones and a draw of the others.

SMILES	pPAFAH inh	HTRA1 inh	mABHD4 FP	PAFAH1B3 inh	PAFAH2 FP inh	PAFAH1B2 FP inh	PAFAH2 confirm
Cc1ccc(C)c(NC(=O)CN(C)C(=O)c2cc(-c3cccs3)nn2-c2ccccc2)c1	8	-3	2	1	33*	8	0
COc1ccccc1CNC(=O)C[C@H]1CC[C@H]2[C@H](COc3ccc(NS(=O)(=O)c4ccc(C)cc4)cc3C(=O)N2C)O1	x	x	15	x	x	x	x
CN(Cc1ccccc1)C(=O)OCc1cn(Cc2c(F)cccc2F)nn1	x	x	0	x	x	x	x
Cc1ccc(-c2nc3ccccc3c(=O)o2)cc1	-8	3	-4	4	81*	-2	73*
Cc1c(Cl)cnc(NC(=O)COC(=O)/C=C/c2ccco2)c1Cl	x	5	8	-1	34*	3	22
Cc1ncc(CO)c2cc(S(=O)(=O)c3ccc(F)cc3)c(=O)oc12	-3	0	2	-7	1	3	x
O=C(COC(=O)CC1CC2CCC1C2)NCc1ccc(F)cc1 (stereo unspecified)	22	2	-5	16	50*	15	39*
C=CCNC(=O)COC(=O)/C=C/c1cccs1	-2	-5	2	6	49*	1	26
N/C(CC(=O)Nc1ccc(F)c(Cl)c1)=N\OC(=O)c1cccs1	-4	-5	-2	-1	48*	10	36*
CC(=O)N1CCN(c2nc(C)nc3sc4c(c23)CCC(C)C4)CC1 (stereo unspecified)	3	4	3	-8	30*	1	14
CN(C)S(=O)(=O)c1cccc(NC(=S)N/N=C/c2cc(Br)ccc2O)c1	20	36	14	20	34*	9	20
O=C(COC(=O)c1c[nH]c2ccccc12)NC1CCCC1	14	2	2	10	72*	5	68*
FC(F)(F)Oc1ccc(Cn2ccc3ccc(-c4ccc5ccn(Cc6ccccc6)c5c4)cc32)cc1	x	x	7	x	x	x	x
C[C@H]1C(=O)CC[C@@]23CCCN2C(=O)CCC[C@@H]13	x	x	-8	x	x	x	x
CC(=O)Nc1ccc(NC(=O)COC(=O)c2n[nH]c3ccccc23)cc1	-1	-5	3	5	-1	-2	x
COc1ccc(Br)c(C(=O)OCC(=O)NC2CCCCCCC2)c1	x	-12	-3	x	x	x	x
Oc1ccc(CN2CCN(Cc3ccccc3)CC2)c2cccnc12	1	28	8	1	-9	-1	x
COc1ccc(C(=O)OCC(=O)Nc2ccc(N3CCOCC3)cc2)cc1OC	0	4	-1	6	23	5	x
CC1CCCC(NC(=O)COC(=O)/C=C/c2ccc(F)cc2)C1C (stereo unspecified)	8	2	-2	5	65*	0	69*
COC(=O)[C@]12C[C@H](CC(=O)NCCCCc3ccccc3)C(=O)N(CCc3ccc(OC)c(OC)c3)C1=C[C@H](C1CCCC1)O[C@@H]2C	x	x	0	x	x	x	x
O=C(COC(=O)c1cccc(S(=O)(=O)N2CCc3ccccc32)c1)NCc1ccco1	13	-5	-5	8	33*	5	20
COc1nc(OC)nc(N2CCC(C(=O)NCc3ccccc3OC)CC2)n1	x	x	0	x	x	x	x
N#Cc1ccc(CSc2nnc(NC(=O)C3CC(=O)N(c4ccc5c(c4)OCCO5)C3)s2)cc1 (stereo unspecified)	9	1	x	12	-2	1	x
Cn1c(=O)c2nc3ccccc3nc2n(C)c1=O	3	7	-5	10	2	4	x
O=C(CSc1ccccc1C(=O)O)c1ccc([N+](=O)[O-])cc1	1	-2	0	5	46*	0	56*
CC(=O)c1ccc(NC(=O)c2ccc(CNc3c(N4CCOCC4)c(=O)c3=O)cc2)cc1	-2	-5	-3	10	70*	1	63*
